Most compounds without a hit are left out; they make up all but 2.3% or so of the library.
Xi reactivation: X-chromosome reactivation activator. activation, % at 7.58 µM. XiGFP mouse fibroblasts, % GFP-positive cells imaging, 3 d; cells co-treated with 5-aza-dC sensitizer; scaled so ellipticine positive control = 100%. 0.055% of 360,000 active;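 active = mean normalized replicate activation at least 10% and every replicate at or above 10%; inconclusive = only one of the two criteria met; inactive = mean below 10% and not all replicates reach 10%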
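assay system = SV40-immortalized XiGFP fibroblast cells, line 68-5-11 | buffer or medium = DMEM plus 5-aza-dC sensitizer | doses = single-point pinned compound dosing | times = 3-day compound exposure, then 15 min fixation at room temperature | benchmarks = positive control ellipticine, 6 µM final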
EWS-Fli inh: EWS/Fli transcriptional activity inhibition; A673 NR0B1-luciferase reporter, viability-normalised; inhibition, % at 12.6 µM; 0.67% of 350,000 active; AID 651661;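 active = mean inhibition of at least 50% after viability correction, with every replicate also passing that limit; inconclusive = mean reaches 50% but only one of two replicates passes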;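 note: firefly luciferase signal divided by Alamar Blue viability fluorescence both relative to DMSO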
TWEAK Fn14 block: blocks TWEAK-Fn14 interaction in a reporter cell assay. inhibition, % at 10 µM. TWEAK-stimulated Fn14 reporter cells, luciferase luminescence, 8 h. 2% of 360,000 active. AID 1159606; in the data active = inhibition above about 50%
LGR2 antag: blocks bursicon-induced cAMP signaling via Drosophila LGR2; HEK293 LGR2, CRE-luciferase, bursicon-stimulated, 4 h; 0.35% of 380,000 active; AID 720647; inhibition, % at 9.99 µM;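 active = drop in luminescence signal, shown as inhibition above about 50% in the replicate tests, limit read from the data, passing the limit was not always enough; inconclusive = probably only some replicates passing the limit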;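 note: agonist challenge used bursicon conditioned medium at about half maximal strength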
FN deposit inh: fibronectin deposition inhibition. AH1F fibroblasts, Alexa488-fibronectin deposition fluorescence, overnight. inhibition, % at 12.6 µM. 0.086% of 350,000 active;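 active = mean inhibition across replicates of 30% or more, regardless of how many single replicates reach that level; inconclusive = mean under 30% yet at least half of replicates reach 30%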
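material = AH1F fibroblast monolayer depositing Alexa488-labelled fibronectin into matrix | amount = 10000 AH1F cells/well | buffer or medium = DMEM plus 2% serum, read in PBS | incubation = 1 h cell adhesion before compound, then overnight fibronectin incubation | detection = fluorescence at 485 nm excitation, 525 nm emission | evaluation = percent inhibition as loss of matrix-bound fibronectin fluorescence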
TROY NFkB inh: TROY signaling inhibition. Q293 LMP1-TROYcd NF-kB luciferase reporter, 4 h. inhibition, % at 10 µM. 0.98% of 360,000 active;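 active = compounds whose plate-normalised and pattern-corrected inhibition of the luciferase reporter signal at the single screening dose is 50% or more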
Hits are given with their value; 0 = inactive; ? = inconclusive; - = no result given.

SMILES	Xi reactivation	EWS-Fli inh	TWEAK Fn14 block	LGR2 antag	FN deposit inh	TROY NFkB inh
O=C(NC1CCCCC1)c1sc(=S)n2c1[nH]c(=O)c1ccccc12	-	-	0	-	0	60
CSc1nc2ccc(NC(=O)C3=NNC(=O)CC3)cc2s1	0	0	0	0	0	0
Cc1[nH]nc(-c2cccnc2)c1N=NN(C)C	0	55	0	0	0	0
CCOc1ccc(NC(=O)CCN2C(=S)NC(C)(C)CC2C)cc1 (stereo unspecified)	0	0	94.3	0	0	0
COc1ccc(S(=O)(=O)N2CCCCC2c2cc(C(=O)Nc3ccc4c(c3)OCO4)no2)cc1 (stereo unspecified)	0	0	0	0	35	0
O=C1/C(=C/c2ccccc2)CCc2ccc(Cl)nc21	0	0	72	70	0	0
CC(=O)Nc1ccc2nc(-c3ccccc3)cn2c1	0	0	0	0	0	0
COc1ccc(C(=O)c2coc(-c3ccccc3C(=O)O)c2C(=O)O)cc1	0	-	0	0	-	0
COc1ccc(/C=C2/SC(=S)N(c3ccc(S(=O)(=O)Nc4nccs4)cc3)C2=O)cc1	0	0	0	0	0	54.3
COc1ccc2c3c(n(C)c2c1)[C@H](CO)N(Cc1ccncc1)CC31CN(C(=O)C2CCCC2)C1	0	0	-	0	-	-
CCOC(=O)c1ccc(NS(C)(=O)=O)cc1	-	-	82	0	-	-
C[C@@H]1CN([C@@H](C)CO)C(=O)Cc2cc(NS(=O)(=O)c3ccc(Cl)cc3)ccc2O[C@@H]1CN(C)S(=O)(=O)c1cn(C)cn1	0	0	-	0	-	-
N#CC1=C(N)N(c2ccc(Oc3ccccc3)cc2)C(=O)C1	-	-	88	-	-	-
Cc1ccc(C(=O)CSc2nc3cc(S(=O)(=O)N4CCOCC4)ccc3o2)cc1	-	-	0	-	0	0
O=C(NCC1CCCCC1)[C@H]1[C@H](CO)[C@H]2Cn3c(cccc3=O)[C@@H]1N2C(=O)c1cccnc1	0	0	-	0	-	-
CCOC(=O)C(C(=O)OCC)C(Nc1ccc(Br)cc1)c1ccccc1 (stereo unspecified)	-	-	54	-	0	0
CCCCN(C(=O)CSc1nn(-c2ccc(F)cc2)c(=S)s1)c1c(N)n(CCCC)c(=O)[nH]c1=O	0	0	0	0	0	0
Cc1ccc(S(=O)(=O)N(C)C[C@H]2Oc3ccc(NS(=O)(=O)c4cn(C)cn4)cc3CC(=O)N([C@H](C)CO)C[C@H]2C)cc1	0	0	-	0	-	-
COCc1cc(Sc2ccc(Cl)cc2)nc(C)n1	0	0	0	0	0	0
COc1ccccc1S(=O)(=O)N[C@@H]1CC[C@@H](CCn2cc(C3CCCC3)nn2)O[C@@H]1CO	0	0	-	0	0	-
CC(C)(C)[C@H]1C=C(C(=O)Nc2ccccc2)O[C@@H](OCCCCO)C1	0	0	83.8	0	0	83.8
C[C@@H](NC(=O)C[C@@H]1C[C@@H]2c3cc(NC(=O)C4CCOCC4)ccc3O[C@@H]2[C@@H](CO)O1)c1ccccc1	0	0	-	0	-	-
Cc1nnnn1/C(=C\c1ccccc1)C(=O)OCC(=O)Nc1ccc(Cl)cc1F	0	0	69.8	0	0	65.4
COc1ccc(NCc2nnc(SCc3ccc(Cl)cc3)n2-c2ccccc2)cc1	0	-	0	0	0	60
CNC[C@@H]1Oc2ccc(NC(=O)C3CCCCC3)cc2CC(=O)N([C@@H](C)CO)C[C@@H]1C	0	0	-	0	0	-
SMILES	Xi reactivation	EWS-Fli inh	TWEAK Fn14 block	LGR2 antag	FN deposit inh	TROY NFkB inh
Cc1ccc(C(=O)COC(=O)c2cccc(NC(=O)c3ccc([N+](=O)[O-])cc3[N+](=O)[O-])c2)cc1	-	-	0	-	-	59
COc1cccc(-c2ccc([C@H]3[C@H]4CN(C(=O)C5CCC5)CC(=O)N4[C@H]3CO)cc2)c1	0	0	-	0	0	-
O=C(C[n+]1cc(Br)cc2ccccc21)c1ccc(Br)cc1	0	0	0	0	0	0
COC(=O)c1cccc(NC(=O)/C=C/c2ccc([N+](=O)[O-])cc2)c1	0	70	0	0	0	0
CO[C@H]1CN(C)C(=O)c2ccc(NC(=O)Nc3ccccc3F)cc2OC[C@H](C)N(C)C[C@H]1C	0	0	-	0	0	-
O=C1CC(c2ccccc2)CC(O)=C1C=NCc1ccncc1 (stereo unspecified)	0	0	0	0	0	0
CC(C)(C)n1ncc2c(=O)n(CC(=O)OCc3ccccc3)cnc21	-	-	99	93	-	87
Cc1ccc2sc(-c3ccc(NC(=O)/C=C\C(=O)O)cc3)nc2c1	0	0	55	?	0	0
CCOC(=O)/C=C(\C)Sc1cc(O)c2ccccc2c1O	0	0	95.9	0	0	0
Oc1ccc2c(c1)oc1cc(O)ccc12	-	-	0	-	0	0
c1ccc2c(c1)oc1c(Nc3ccc(CN4CCOCC4)cc3)ncnc12	-	-	75	-	-	52
CC(C)CC(=O)/C(=C\c1ccc(Cl)cc1Cl)n1cncn1	-	-	106	-	-	74
CCOc1ccccc1CNS(=O)(=O)c1ccc(-c2cnc(C3CC3)o2)cc1	0	59.0	0	0	0	56.3
CC1CC(C)(C)Nc2ccc(OC(=O)c3ccco3)cc21 (stereo unspecified)	-	-	89.1	-	-	0
Cc1ccc(S(=O)(=O)N[C@H]2CC[C@H](CCNC(=O)C3CCCC3)O[C@H]2CO)cc1	0	0	-	0	0	-
CN1CCN(C(=O)C[C@@H]2C[C@H]3c4cc(NC(=O)c5ccc6c(c5)OCO6)ccc4O[C@H]3[C@@H](CO)O2)CC1	0	0	-	0	-	-
Fc1ccc2[nH]c3c(NCc4ccccc4)ncnc3c2c1	0	0	0	0	0	52
O=c1c2cc(F)ccc2sn1-c1ccccc1Cl	0	0	0	0	41	0
Cc1ccc(S(=O)(=O)N(C)C[C@@H]2Oc3c(NC(=O)c4cnccn4)cccc3C(=O)N([C@H](C)CO)C[C@@H]2C)cc1	0	0	-	0	-	-
COc1cc(NC(=O)c2cccs2)c(C(=O)OCC(=O)c2cc(C)n(-c3ccccc3)c2C)cc1OC	0	-	0	59.9	0	0
CCC(=O)N1CCC2(CC1)CN(C(=O)Nc1ccccc1F)[C@@H](CO)c1[nH]c3cc(OC)ccc3c12	0	0	-	0	-	-
COCc1cc(S(=O)c2ccc(Cl)cc2)nc(C)n1 (stereo unspecified)	0	0	64	0	0	0
C[C@H]1CN(C)C(=O)Cc2cc(N(C)C)ccc2O[C@@H]1CN(C)C(=O)OC(C)(C)C	0	-	-	-	0	-
CO[C@@H]1CN(C)C(=O)c2cc(NC(C)=O)ccc2OC[C@H](C)N(Cc2cccnc2)C[C@@H]1C	0	0	-	0	0	-
COc1ccc(CC2=CC(=O)c3ccccc3C2=O)cc1	0	69	0	0	0	0
O=C1S/C(=C\c2ccc(O)c([N+](=O)[O-])c2)C(=O)N1Cc1cccc([N+](=O)[O-])c1	0	0	53	0	0	59

Assay outcomes: PubChem BioAssay, several laboratories
